WT yeast gro inh: growth inhibition of WT yeast, mitochondrial fusion screen; 190,000 compounds, 2.1% hits; inhibition, % at 10 µM; mitochondrial fusion phenotypic screen, WT strain; in the data active = inhibition above about 58%; tested in S. cerevisiae
Calpain2 inh: calpain II (pig) inhibition | purified calpain II, fluorogenic peptide substrate, 30 min | AID 1236 | 220,000 compounds, 0.37% hits | inhibition, % at 16 µM;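 active = inhibition above about 50%, limit read from the data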
L major viab: inhibitors of Leishmania major promastigote growth | Leishmania major promastigotes, resazurin fluorescence viability | inhibition, % at 10 µM | 200,000 compounds, 9% hits | AID 1063; in the data active = inhibition above about 50%;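 note: promastigotes grown with compound for 44 hours at 28 °C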
PMI activator: activators of human phosphomannose isomerase; purified human PMI, coupled resazurin fluorescence, 20 min; stronger effect = higher value; 1 = vehicle control, 0 substrate-free wells; activation factor at 20 µM; 190,000 compounds, 0.005% hits;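 active = activation factor of 2 or more at 20 µM, relative to plate controls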
Target sequence (P34949 whole entry, looked up): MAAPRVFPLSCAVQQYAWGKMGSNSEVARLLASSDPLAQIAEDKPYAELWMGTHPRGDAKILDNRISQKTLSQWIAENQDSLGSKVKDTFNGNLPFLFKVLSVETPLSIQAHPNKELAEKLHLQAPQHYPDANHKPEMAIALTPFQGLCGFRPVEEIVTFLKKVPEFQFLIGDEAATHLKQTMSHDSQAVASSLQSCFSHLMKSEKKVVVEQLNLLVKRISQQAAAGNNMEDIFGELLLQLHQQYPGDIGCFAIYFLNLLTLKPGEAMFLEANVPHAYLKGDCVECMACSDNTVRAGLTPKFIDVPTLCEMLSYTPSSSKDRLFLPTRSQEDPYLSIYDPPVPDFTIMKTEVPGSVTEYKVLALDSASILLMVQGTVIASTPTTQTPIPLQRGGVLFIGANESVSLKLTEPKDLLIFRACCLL
PMI act satM6P: activators of human phosphomannose isomerase at near-saturating mannose 6-phosphate. P34949. coupled PMI enzyme assay, resazurin fluorescence, 20 min; stronger effect = higher value; 1 = untreated enzyme, 0 = substrate-free blank. activation factor at 20 µM. 190,000 compounds, 0.34% hits. AID 1216;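 active = activation factor of 2 or more at 20 µM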
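Test system: human phosphomannose isomerase with PGI, G6PDH, diaphorase coupling enzymes; amount: 15 ng/mL PMI; incubation: enzyme reaction with compound 20 min at room temperature; technique: resorufin fluorescence (Ex 544/Em 590 nm) from resazurin via diaphorase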
Rad51 HR inh: blocks human Rad51 in homologous recombination; Q06609; hRad51 DNA strand exchange, fluorescence dequenching; inhibition, % at 10 µM; 200,000 compounds, 0.085% hits; AID 1385;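 active = inhibition above 40% at the single screening dose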;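 note: 0% = DMSO control wells and 100% = blanks with heterologous ssDNA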
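material = hRad51 filaments on single-stranded DNA | timing = filaments 15 min 37 °C, then compound 30 min | signal = FRET fluorescence dequenching, excitation 485 nm, emission 520 nm | benchmarks = control wells and blank wells on each plate | evaluation = percent inhibition relative to plate controls and blanks | compound = 10 µM final, single point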
An asterisk follows results filed as active; i = inactive; nt = not tested or not shown. In the library only some 9.8% were active in any assay of this set; here they are far more common.

SMILES | WT yeast gro inh | Calpain2 inh | L major viab | PMI activator | PMI act satM6P | Rad51 HR inh
CCN(CC)CCN(Cc1cc2cc(C)ccc2[nH]c1=O)C(=S)NCc1ccco1 | -5.7 | -6.7 | 60.9* | 0.9 | 1 | nt
COc1ccc(CC(=O)Nc2cc(S(=O)(=O)N3CCCCC3)ccc2C)cc1OC | -5.8 | 11.8 | 0.7 | 0.9 | 1 | nt
COc1ccc(C)cc1NC(=O)c1ccccc1NS(=O)(=O)c1cccc2cccnc12 | -11.6 | -39.9 | 28.5 | 0.9 | 1 | -2.0
COc1cccc(Sc2ccccc2/C=N/NC(N)=O)c1 | -18.6 | -0.8 | -1.4 | 1 | 1 | -6.0
CCn1c(SCC(=O)N/N=C/c2c[nH]c3ccccc23)nnc1-c1ccc(Cl)cc1 | -8.7 | -19.4 | -3.5 | 0.9 | 0.9 | 18.2
Cc1ccc(C)n1-c1ccc(C(=O)NC2CCN(Cc3ccccc3)CC2)cc1 | -8.3 | -6.5 | 81.4* | 1 | 0.9 | nt
O=C(OCc1nnc(-c2ccccc2)o1)c1ccccc1 | 7.1 | 9.8 | 0.0 | 1.1 | 1.1 | 1.4
O=C(Nc1ccc(N2CCN(C(=O)c3cccs3)CC2)c(Cl)c1)c1ccco1 | 3.1 | 0.4 | -3.7 | 1 | 0.9 | -4.4
Cc1cccc(-n2ccnc2CN2CCN(C(C)C)C(CCO)C2)c1 (stereo not drawn) | nt | 7.2 | nt | nt | nt | 1.3
O=C(CN1CCN(C(=O)c2ccco2)CC1)Nc1cccc([N+](=O)[O-])c1 | -13.6 | 3.9 | -3.7 | 1 | 1 | nt
CCOCCCNC(=O)C(c1ccc(OC)cc1)N(Cc1ccc2c(c1)OCO2)C(=O)c1ccccc1O (stereo not drawn) | -6.1 | -4.7 | 5.3 | 1.1 | 1.1 | nt
Cc1cc2cc3c(cc2nc1SCC(=O)Nc1nc(C)c(C)s1)OCO3 | -12.7 | 45.8 | 83.2* | 0.8 | 0.9 | -8.6
O=C(Nc1ccc(Cl)cc1)N(Cc1cccnc1)Cc1ccco1 | 17.3 | 19.0 | 91.6* | 0.9 | 1 | 3.8
Cc1ccc(NC(=O)N2CCCC2)cc1Cl | 32.6 | 27.8 | 94.7* | 1.1 | 1 | -2.5
CC(OC(=O)C1=COCCO1)C(=O)Nc1cc(S(=O)(=O)N2CCCCC2)ccc1Cl (stereo not drawn) | 11.4 | 23.4 | 9.0 | 1.1 | 1.1 | -23.6
CCCOc1cc(N(CC)CC)ccc1/C=C(/C#N)c1nc2ccc(C)cc2[nH]1 | 7.1 | -46.2 | 66.0* | 1.1 | 0.9 | -444.7
CN(C)S(=O)(=O)c1cccc(NC(=O)c2ccc(OC(F)(F)F)cc2)c1 | 13.8 | 24.6 | 56.9* | 0.9 | 0.9 | -2.8
O=S(=O)([O-])CCC[n+]1c(SCCCS(=O)(=O)O)sc2ccc(Cl)cc21 | -16.9 | -9.9 | 16.6 | 0.9 | 1.1 | 6.1
Cn1c(=O)c2c(nc(CN3CCc4ccccc4C3)n2CCc2ccccc2)n(C)c1=O | nt | nt | 30.0 | nt | nt | nt
CCc1cccc(N=c2c([N+](=O)[O-])nn(-c3ccc4c(c3)OCCO4)n2O)c1 | 37.7 | 14.3 | 90.5* | 1.1 | 0.9 | 3.7
Clc1ccc2c(N/N=C/c3ccc(Br)cc3)ccnc2c1 | 98.7* | -8.3 | 100.2* | 1.4 | 1.7 | 12.1
O=S(=O)(NC1CCc2ccccc21)c1ccc(S(=O)(=O)N2CCCC2)cc1 (stereo not drawn) | -10.6 | -9.4 | 71.8* | 0.9 | 1 | -1.2
Clc1ccc(-c2csc(=Nc3cccnc3)n2CCCn2ccnc2)cc1Cl | 38.1 | 31.7 | 98.6* | 1 | 1 | 17.4
COC(=O)c1cc2sccc2n1Cc1nc(-c2cccc(Cl)c2)oc1C | -3.6 | -46.9 | 63.7* | 0.9 | 0.8 | -2.3
C=CCC(=O)OCC(=O)Nc1ccc(Oc2ccccc2)cc1 | -6.1 | nt | 96.6* | 1.1 | 1 | nt
SMILES | WT yeast gro inh | Calpain2 inh | L major viab | PMI activator | PMI act satM6P | Rad51 HR inh
CC(=O)Nc1ccccc1-c1nc2ccc(C(=O)N3CCN(c4cc(C)ccc4C)CC3)cc2[nH]c1=O | -8.9 | -48.4 | 56.4* | 0.9 | 0.8 | -11.2
COc1ccc(/C=N/NC(=S)Nc2cc(S(=O)(=O)N3CCOCC3)ccc2N2CCOCC2)cc1O | 5.7 | -1.7 | 100.1* | 0.9 | 0.9 | nt
Clc1cccc(N/N=C/c2ccncc2)c1 | 63.8 | -6.3 | 6.7 | 1.1 | 1.2 | 5.9
COC(=O)c1cc2oc3ccccc3c2n1CC(=O)Nc1ccccc1OC | 1.2 | -13.2 | 83.0* | 1 | 1 | -7.4
COC(=O)Cn1nnc(N2CCOCC2)n1 | nt | -15.0 | nt | nt | nt | -11.2
Clc1ccc(C(c2ccccc2)N2CCNCC2)cc1 (stereo not drawn) | 45.3 | 8.0 | 46.1 | 1.1 | 1.1 | -6.7
O=C(NCCCn1ccnc1)c1noc2c1CCCC2 | 10.6 | -3.0 | -4.8 | 0.9 | 1 | 1.6
CCOC(=O)C1(CCOc2ccccc2)CCN(Cc2ccc(-n3cccn3)cc2)CC1 | 14.3 | -12.1 | 89.9* | 0.8 | 0.8 | -0.3
Cc1cc(S(=O)(=O)NCC(C)C)ccc1OCC(=O)NCc1ccco1 | 0.3 | 4.6 | 0.0 | 0.9 | 0.9 | -8.7
O=C(COC(=O)c1ccc([N+](=O)[O-])o1)Nc1cccc(S(=O)(=O)N2CCCCC2)c1 | 0.2 | -45.6 | -9.0 | 1 | 0.8 | 1.9
COC(=O)C1=CN(c2ccc(OC)cc2)C=C(C(=O)OC)C1c1ccc(C)c([N+](=O)[O-])c1 | 6.0 | 43.8 | 99.5* | 0.9 | 1 | -28.8
COc1ccc(OC)c(CN2CCC(C(=O)N3CCN(c4ccccc4F)CC3)CC2)c1 | -9.0 | -1.1 | -12.5 | 1 | 1.1 | nt
CCN1CCc2c(sc(NC(=O)Nc3ccc(Cl)c(Cl)c3)c2C(N)=O)C1 | 77.2* | -199.8 | 49.9 | 1 | 0.8 | i
COC(=O)C1N[C@@H]([C@@H](NC(=O)COc2ccccc2)C(=O)NCc2ccsc2)SC1(C)C (stereo partly drawn) | nt | nt | nt | nt | nt | -9.6
Cc1ccc(NC(=S)N(CCCN2CCOCC2)Cc2cccnc2)cc1C | -10.0 | -27.2 | 64.0* | 1 | 1 | -4.5
CC(C)Cc1nn2c(N)c(/C=C3\C=Nc4ccccc43)c(=O)nc2s1 | 9.8 | -71.6 | 14.4 | 1 | 1 | -10.0
COc1ccc(CC(NC(C)=O)C(=O)NC2CCN(c3nnnn3-c3ccccc3)CC2)cc1OC (stereo not drawn) | -12.4 | -7.9 | -4.5 | nt | nt | 20.6
COCc1ccc(O)c2ncccc12 | 4.2 | 0.1 | 100.2* | 0.8 | 0.8 | -0.6
N#CC(c1ccc(F)cc1)c1ccc(C(=O)c2ccccc2)cc1 (stereo not drawn) | 16.4 | 11.1 | 40.0 | 0.9 | 0.9 | -9.0
COc1cc(OC)cc(C(=O)N[C@H](C(=O)Nc2nc3c(s2)CCCC3)C(C)C)c1 | -1.8 | -3.7 | 89.7* | 0.8 | 0.7 | -5.7
CCOc1ccc(C(=O)CCN2CCCCCC2)cc1 | -12.3 | 6.4 | 100.2* | 0.7 | 0.7 | -3.3
CC(Cc1cccs1)NC(=O)Nc1ccc([N+](=O)[O-])cc1 (stereo not drawn) | 18.6 | 11.2 | 15.5 | 0.9 | 0.9 | 3.9
S=C1NCN(C2CCCCC2)CN1CCc1ccccc1 | nt | 24.3 | nt | nt | nt | 25.4
FC(F)(F)c1cccc(N2CCN(C(=S)NC3CCCC3)CC2)c1 | 21.1 | 51.8* | -6.0 | 0.9 | 0.9 | 8.5
CN(C(=O)COC(=O)c1cc([N+](=O)[O-])ccc1Sc1ccccc1)C1CCS(=O)(=O)C1 (stereo not drawn) | -15.1 | -21.1 | 100.4* | 1 | 0.9 | -2.6
